From PubChem BioAssay
The full list was thinned out, with hits kept by preference.
CHOP inh: inhibitors of CHOP promoter induction, primary screen, cell-based, unfolded protein response, luciferase reporter; CHO-K1 CHOP-promoter luciferase, tunicamycin-induced, 15-18 h; AID 2732, 2010; hit rate 3.8% among 220,000; inhibition, % at 10 µM;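 active means compounds that reduced the stress-induced luciferase reporter signal by more than about 70% of percent inhibition, limit read from the data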;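 further: 0% = tunicamycin plus vehicle and 100% = wells without tunicamycin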
T cruzi inh: inhibitors of intracellular T. cruzi growth, primary screen, luminescence, NIH3T3 host cells; inhibition, % (test concentration not listed); hit rate 1.4% among 300,000; T. cruzi beta-gal in NIH3T3, 90 h;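 active means mean inhibition across valid replicates above about 55%, limit read from the data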;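 further: signal also drops with host cell toxicity which is not excluded here; 0% = plate median of DMSO wells and 100% = zero luminescence signal; higher percent means less beta-gal luminescence so fewer parasites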
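System – NIH/3T3 host cells with β-galactosidase reporter T. cruzi · Doses – single 50 nL compound addition per well in DMSO · Reagent – 5000 T. cruzi trypomastigotes/well · Medium – Low-serum DMEM with 2% FBS · Timing – ≥90 h infection period, 3 h prior cell attachment · Evaluation – parasite load inhibition, % · Technique – GalScreen luminescence, 60 min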
Lmaj promast: Leishmania major promastigote growth inhibition, primary screen. Leishmania major promastigotes, resazurin fluorescence viability. inhibition, % at 10 µM. hit rate 9% among 200,000. AID 1063, 2008; in the data active means inhibition above about 50%;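 further: promastigotes grown with compound for 44 hours at 28 °C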
CHOP UPR activ: activators of apoptotic CHOP UPR arm, primary screen, cell-based, CHO-CHOP luciferase reporter, luminescence, uHTS | UPR activation; percent of tunicamycin response over DMSO baseline | activation, % at 10 µM | hit rate 0.34% among 330,000 | AID 449763, 2010;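 active means at 10 µM dose, activation of 40% or more, normalized to positive control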;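 further: 100% = tunicamycin at 10 µg/mL and 0% = DMSO alone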
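Test system: CHO CHOP reporter cells. Input: 500 CHO-CHOP cells per well. Medium: F12 with 10% FBS. Technique: luciferase luminescence. Measure: percent activation relative to tunicamycin control. Dosing: 10 µM compound, 0.5% DMSO. Timing: 16-18 h cell attachment, then 6 h compound exposure, 37 °C.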
XBP1 UPR activ: activators of adaptive XBP1 UPR arm, primary screen, cell-based, CHO-XBP1 luciferase reporter, luminescence, uHTS; hit rate 0.33% among 330,000; activation, % at 20 µM; IRE1-XBP1 UPR activation; percent of tunicamycin response, DMSO as zero;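 active means versus positive control, 20 µM dose yields 30% or more activation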;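 further: 100% = tunicamycin at 10 µg/mL and 0% = DMSO only wells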
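Assay system: CHO-XBP1 luciferase reporter cells; Schedule: 6 h treatment, 37 °C; Detection: glow luminescence from Steady-Glo reagent; Benchmarks: high control tunicamycin 10 µg/mL final, low control DMSO vehicle only.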
Dynein cargo inh: inhibitors of GR-EGFP nuclear translocation, primary screen, dynein cargo transport inhibitor project, imaging, high-content, 3617.4 mouse cells. z-score, hits read low. hit rate 0.47% among 220,000. test concentration mostly 20 µM; stimulated with dexamethasone, 1 µM; stronger effect = lower value. AID 1381, 2008;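 active means plate z-score of nuclear minus cytoplasmic receptor signal below a set negative limit, without overly bright fluorescence or cell loss, cut at about -3.5 in these data, passing the limit was not always enough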;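 further: z-score of nuclear minus cytoplasmic ring GR-EGFP intensity difference per well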
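Medium: Induction medium lacking tetracycline, stripped serum | Probe or stimulus: 1.0 µM final dexamethasone stimulus | Schedule: 48 h induction, then 1 h compound, then 30 min agonist, 37 °C | Signal: Automated 10x imaging of fixed Hoechst-stained cells | Evaluation: Per-cell GR-EGFP intensity, nucleus versus surrounding cytoplasmic ring, well-averaged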
Active calls of the source: *; nt = no result given.

SMILES | CHOP inh | T cruzi inh | Lmaj promast | CHOP UPR activ | XBP1 UPR activ | Dynein cargo inh
O=C1c2cccc([N+](=O)[O-])c2C(=O)N1CCO | -5.1 | 0.3 | 4.1 | 0.9 | 0.8 | 1.1
COc1ccc(CNC(=O)COC(=O)c2ccc(OCC3CCCO3)cc2)cc1 (configuration not stated) | nt | nt | nt | -2.6 | -1.2 | nt
CC(C)(C)CC(C)(C)NC(=S)N1CCN(Cc2ccc3c(c2)OCO3)CC1 | 7.1 | -3.8 | 82.0* | -1.2 | -0.8 | 0.383
O=C(c1ccc2ccccc2c1)N1CCN(c2ccc(C(F)(F)F)cn2)CC1 | 88.7* | -3.9 | 98.1* | -1.2 | -0.1 | 2.3
Cc1cccc(-n2cnc3c(c2=O)c2nc4ccccc4nc2n3Cc2ccco2)c1 | nt | -14.0 | nt | 2.1 | -1.0 | nt
BrC(/C=N/Nc1nc(N2CCOCC2)nc(N2CCOCC2)n1)=C/c1ccccc1 | 82.0* | -2.1 | 9.5 | -4.1 | -1.9 | 1.47
COCCn1c(N)c(N(Cc2ccccc2)C(=O)COc2ccccc2F)c(=O)[nH]c1=O | nt | nt | nt | 1.2 | -2.2 | nt
COc1ccc2c(C)cc(SCC(=O)c3ccc4c(c3)OCO4)nc2c1 | 7.8 | 58.6* | 17.7 | -1.4 | 0.4 | 0.209
CCOc1ncccc1C(=O)OCC(=O)Nc1ccc2c(c1)OCO2 | -5.6 | -6.4 | -2.4 | -2.1 | 2.1 | -0.677
O=C(Nc1ccccc1)N1CCCCC1c1cccnc1 (configuration not stated) | 26.2 | 44.5 | 77.3* | 0.5 | -1.9 | 0.0431
CS(=O)(=O)c1ccc2nc(NC(=O)c3cc(-c4ccccc4)nn3-c3ccccc3)sc2c1 | 7.4 | 15.3 | 99.9* | 3.1 | -0.3 | -0.72
CCOC(=O)c1sc(NC(=O)c2cccc(S(=O)(=O)N3CCc4ccccc43)c2)c(C#N)c1C | 95.4* | 3.1 | nt | 3.6 | 4.3 | 0.294
O=S(=O)(c1ccc(-c2csc(-c3cccnc3)n2)cc1)N1CCCC1 | 31.7 | 14.0 | 14.7 | 0.7 | 2.3 | -0.892
COc1ccccc1NC(=O)c1cccc(NC(=O)c2ccco2)c1 | 16.1 | -13.7 | 87.9* | 3.5 | 2.1 | -0.557
Cc1ccc(NC(=O)C2=C(O)CCn3c2nc2ccccc23)cc1 | -20.1 | 4.6 | 57.4* | 3.2 | 3.1 | -0.431
Cc1ccc(NC(=O)Nc2ccon2)cc1Cl | nt | -6.4 | nt | 3.9 | 1.3 | nt
CC(C)[C@H](NC(=O)[C@@H]1Cc2ccccc2CN1C(=O)OC(C)(C)C)C(=O)NCc1ccco1 | nt | 10.5 | nt | 1.0 | -3.1 | nt
CCn1c(SCC(=O)Nc2nncs2)nnc1C(C)NC(=O)c1ccccc1Br (configuration not stated) | nt | -7.4 | nt | -1.6 | 0.3 | nt
CCCCc1nnc(NC(=O)c2ccc3[nH]c(=O)c(=O)[nH]c3c2)s1 | nt | 4.2 | nt | 2.2 | -9.2 | nt
Cc1ccccc1Cn1nc(C)c(NC(=O)c2cc3nc(-c4ccco4)cc(C(F)(F)F)n3n2)c1C | 64.3 | nt | 32.9 | nt | nt | -0.104
CC1CCCCC1NC(=S)Nc1ccc(SC(F)F)cc1 (configuration not stated) | -12.5 | 29.8 | 17.6 | 3.9 | 0.3 | -0.807
CC1C(=O)OC2C1CCC1(C)CCC(=O)C(C)C21 (configuration not stated) | nt | 54.7* | nt | 0.1 | -6.1 | nt
CCOC(=O)c1cc(=O)cc(C(=O)OCC)o1 | 8.0 | -1.5 | 94.8* | -0.4 | -1.0 | -0.281
Cc1cc(-n2cnnn2)cc(C)c1S(=O)(=O)NCCOc1ccccc1 | nt | -6.3 | nt | -1.7 | -1.3 | nt
COc1cc2nc(Cl)nc(N3CCN(C)CC3)c2cc1OC | -2.8 | 13.3 | 9.1 | 0.7 | -6.8 | -0.796
COc1ccccc1NC(=S)NCCc1c[nH]c2ccccc12 | 3.0 | 13.6 | 0.8 | 2.9 | 1.5 | 0.401
